Measured values of several laboratories.
Protocols differ between the studies behind these lines.
Target: Death-associated protein kinase 3 (DAPK3, Homo sapiens, UniProt O43293)

| Compound | effect on | method | tested at | remaining binding [%] |
| --- | --- | --- | --- | --- |
| Cc1c(NC(=O)c2cc(C(N)=O)nc3cc(F)ccc23)c(C(F)(F)F)nn1Cc1ccc(C#N)cc1 | cell-free assay | competition with immobilised ligand | 1 µM | 89 |
| O=C(c1ccc(Nc2ncc(Cl)c(-c3ccc(Cl)s3)n2)cc1)N1CCC(N2CCCC2)CC1 | binding | competition with immobilised ligand | 1 µM | 14 |
| CN(C)c1ncc(F)c(-c2cnn3ncccc23)n1 | binding | – | 1 µM | 63 |
| CCCCN(CCCC)C(=O)CN1C[C@@H](c2cc(OC)c3c(c2)OCO3)[C@H](C(=O)O)[C@H]1CC(C)(C)CCC | cell-free assay | competition with immobilised ligand | 1 µM | 100 |
| C[C@@H](c1ccc(-n2cnc3c(N)ncnc32)cc1)N1CCc2nn(C)c(Cc3ccccc3)c2C1=O | binding | competition with immobilised ligand | 0.1 µM | 87 |
| O=C(NCCCN1CCOCC1)c1ccc(Nc2ncc(Cl)c(-c3ccc(Cl)s3)n2)cc1 | binding | competition with immobilised ligand | 1 µM | 17 |
| N[C@@H]1CCN(c2nccc(-c3cnn4ncccc34)n2)C1 | binding | – | 1 µM | 99 |
| CC(=O)Nc1c(C(C)=O)c(=O)n(C)c2nc(-c3ccc(Cl)cc3Cl)c(-c3ccc(Cl)cc3)cc12 | cell-free assay | competition with immobilised ligand | 1 µM | 100 |
| Cc1cnn2ncc(-c3ccnc(N(C)C)n3)c2c1 | binding | – | 1 µM | 84 |
| Cn1cc(Cl)c2c(Oc3c(F)cc(Nc4cc(Cl)nc(N)n4)cc3F)ccnc21 | cell-free assay | competition with immobilised ligand | 0.1 µM | 100 |
| COc1ncc2cc3ccccc3nc2c1C#N | cell-free assay | competition with immobilised ligand | 5 µM | 98 |
| CNC(=O)Nc1ccc2c(c1)CC[C@@]21OC(=O)N(CC(=O)N(Cc2ccc(F)cc2)[C@@H](C)C(F)(F)F)C1=O | cell-free assay | competition with immobilised ligand | 1 µM | 86 |
| c1cnn2ncc(-c3ccnc(N4CCC45COC5)n3)c2c1 | binding | – | 1 µM | 73 |
| Nc1c(C(=O)NCc2ccc(C(=O)NCCCC3CCCCC3)cc2)cnn1-c1ccccc1 | cell-free assay | competition with immobilised ligand | 0.1 µM | 100 |
| CN(c1nccc(-c2cnn3ncccc23)n1)C1CC1 | binding | – | 1 µM | 70 |
| COc1cnc(Nc2cccc(S(N)(=O)=O)c2)nc1N1CCN(c2ccccc2)CC1 | binding | competition with immobilised ligand | 1 µM | 76 |
| O=C1NC(c2ccccn2)Sc2ccccc21 (stereo not shown) | cell-free assay | competition with immobilised ligand | 1 µM | 0 |
| FC(F)(F)Oc1cccc(-c2cnc3ccc(-c4ccncc4)nn23)c1 | cell-free assay | competition with immobilised ligand | 5 µM | 67 |
| C[C@@H]1CCN(c2nccc(-c3cnn4ncccc34)n2)C1 | binding | – | 1 µM | 69 |
| O=C(Nc1c[nH]nc1C(=O)NC1CCNCC1)c1cc(F)cc(F)c1 | binding | competition with immobilised ligand | 1 µM | 100 |
| COc1ccnn2ncc(-c3ccnc(N(C)C)n3)c12 | binding | – | 1 µM | 72 |
| Cc1cnc(Nc2ccc(C(=O)N3CCC(N4CCCC4)CC3)cc2)nc1-c1cc2ccccc2s1 | binding | competition with immobilised ligand | 1 µM | 3.4 |
